From ChEMBL document CHEMBL3244146, “Pyranenamines: a new series of antiallergic compounds” (1979)

Assays:
Lung [1] = assay: Antiallergic activity in passively sensitized albino rat lungs assessed as inhibition of antigen-induced histamine release at 1 x 10^-6 M by fluorometric analysis relative to control; type: functional
Outline: (§1)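 Fragmented lung from adult male Charles River albino rats, passively sensitized, then antigen-challenged with compound present; released histamine measured fluorometrically; inhibition reported relative to control, with replicate count given as number of separate lung preparations.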

Rattus norvegicus [2] = assay: Antiallergic activity in iv dosed rat assessed as inhibition of egg albumin-induced passive cutaneous anaphylaxis treated for 30 secs followed by egg albumin-challenge measured after 30 mins; type: functional; details: 0.5 h, read-out: ID50 (the source's name)
Lung [3] = assay: Antiallergic activity in passively sensitized albino rat lungs assessed as inhibition of antigen-induced histamine release at 1 x 10^-8 M by fluorometric analysis relative to control; type: functional; outline: as §1
Lung [4] = assay: Antiallergic activity in passively sensitized albino rat lungs assessed as inhibition of antigen-induced histamine release at 1 x 10^-7 M by fluorometric analysis relative to control; type: functional; outline: as §1
Lung [5] = assay: Antiallergic activity in passively sensitized albino rat lungs assessed as inhibition of antigen-induced histamine release at 1 x 10^-5 M by fluorometric analysis relative to control; type: functional; outline: as §1
Rattus norvegicus [6] = assay: Antiallergic activity in po dosed rat assessed as inhibition of egg albumin-induced passive cutaneous anaphylaxis treated for 15 mins followed by egg albumin-challenge measured after 30 mins; type: functional; details: read-out: ID50 (the source's name)
Outline: (§2)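 Oral PCA in rats: intradermal antiserum at four back sites (dose giving ~12×12 mm wheal), compound po 48 h later, 15 min before iv challenge with 0.5 mL saline containing 5 mg Evans blue plus 5 mg egg albumin; skin bluing read 30 min after challenge on two axes per wheal; six rats per dose versus ≥6 vehicle controls; percent inhibition from mean wheal size, one-sided t test.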

[7] = Antiallergic activity in passively sensitized rhesus monkey lungs assessed as inhibition of antigen-induced slow reacting substance of anaphylaxis release at 6.6 x 10^-6 M relative to control; type: functional, Macaca mulatta, Lung
Outline: (§3)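 Passively sensitized fragmented lung from a young adult male rhesus monkey, challenged with IgE-antihuman IgE; histamine release measured fluorometrically and SRS-A estimated by guinea pig ileum bioassay; inhibition relative to control; replicates given as number of separate lung preparations.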

[8] = Antiallergic activity in passively sensitized rhesus monkey lungs assessed as inhibition of antigen-induced slow reacting substance of anaphylaxis release at 3.3 x 10^-5 M relative to control; type: functional, Macaca mulatta, Lung; outline: as §3
[9] = Antiallergic activity in passively sensitized rhesus monkey lungs assessed as inhibition of antigen-induced histamine release at 1.6 x 10^-4 M by fluorometric analysis relative to control; type: functional, Macaca mulatta, Lung; outline: as §3
[10] = Antiallergic activity in passively sensitized rhesus monkey lungs assessed as inhibition of antigen-induced histamine release at 3.3 x 10^-5 M by fluorometric analysis relative to control; type: functional, Macaca mulatta, Lung; outline: as §3
Lung [11] = assay: Antiallergic activity in passively sensitized albino rat lungs assessed as inhibition of antigen-induced histamine release at 1.6 x 10^-4 M by fluorometric analysis relative to control; type: functional; outline: as §1
Lung [12] = assay: Antiallergic activity in passively sensitized albino rat lungs assessed as inhibition of antigen-induced histamine release at 6.6 x 10^-6 M by fluorometric analysis relative to control; type: functional; outline: as §1
Lung [13] = assay: Antiallergic activity in passively sensitized albino rat lungs assessed as inhibition of antigen-induced histamine release at 6.6 x 10^-7 M by fluorometric analysis relative to control; type: functional; outline: as §1
[14] = Antiallergic activity in passively sensitized rhesus monkey lungs assessed as inhibition of antigen-induced slow reacting substance of anaphylaxis release at 1.6 x 10^-4 M relative to control; type: functional, Macaca mulatta, Lung; outline: as §3
[15] = Antiallergic activity in passively sensitized rhesus monkey lungs assessed as inhibition of antigen-induced histamine release at 6.6 x 10^-6 M by fluorometric analysis relative to control; type: functional, Macaca mulatta, Lung; outline: as §3
Rattus norvegicus [16] = assay: Antiallergic activity in rat assessed as inhibition of egg albumin-induced passive cutaneous anaphylaxis at 100 mg/kg, iv treated for 30 secs followed by egg albumin-challenge measured after 30 mins relative to control; type: functional; details: 0.5 h
Rattus norvegicus [17] = assay: Antiallergic activity in rat assessed as inhibition of egg albumin-induced passive cutaneous anaphylaxis at 25 mg/kg, po treated for 15 mins followed by egg albumin-challenge measured after 30 mins relative to control; type: functional; outline: as §2
Rattus norvegicus [18] = assay: Antiallergic activity in rat assessed as inhibition of egg albumin-induced passive cutaneous anaphylaxis at 0.25 mg/kg, iv treated for 30 secs followed by egg albumin-challenge measured after 30 mins relative to control; type: functional; details: 0.5 h
Rattus norvegicus [19] = assay: Antiallergic activity in rat assessed as inhibition of egg albumin-induced passive cutaneous anaphylaxis at 0.5 mg/kg, iv treated for 30 secs followed by egg albumin-challenge measured after 30 mins relative to control; type: functional; details: 0.5 h
Rattus norvegicus [20] = assay: Antiallergic activity in rat assessed as inhibition of egg albumin-induced passive cutaneous anaphylaxis at 50 mg/kg, po treated for 15 mins followed by egg albumin-challenge measured after 30 mins relative to control; type: functional; outline: as §2
[21] = Antiallergic activity in passively sensitized rhesus monkey lungs assessed as inhibition of antigen-induced slow reacting substance of anaphylaxis release at 1 x 10^-6 M relative to control; type: functional, Macaca mulatta, Lung; outline: as §3
[22] = Antiallergic activity in passively sensitized rhesus monkey lungs assessed as inhibition of antigen-induced histamine release at 1 x 10^-6 M by fluorometric analysis relative to control; type: functional, Macaca mulatta, Lung; outline: as §3
[23] = Antiallergic activity in passively sensitized rhesus monkey lungs assessed as inhibition of antigen-induced slow reacting substance of anaphylaxis release at 1 x 10^-4 M relative to control; type: functional, Macaca mulatta, Lung; outline: as §3
[24] = Antiallergic activity in passively sensitized rhesus monkey lungs assessed as inhibition of antigen-induced slow reacting substance of anaphylaxis release; type: functional, Macaca mulatta, Lung; outline: as §3
[25] = Antiallergic activity in passively sensitized rhesus monkey lungs assessed as inhibition of antigen-induced histamine release at 5 x 10^-5 M by fluorometric analysis relative to control; type: functional, Macaca mulatta, Lung; outline: as §3
Rattus norvegicus [26] = assay: Antiallergic activity in rat assessed as inhibition of egg albumin-induced passive cutaneous anaphylaxis at 0.7 mg/kg, iv treated for 30 secs followed by egg albumin-challenge measured after 30 mins relative to control; type: functional; details: 0.5 h
[27] = Antiallergic activity in passively sensitized rhesus monkey lungs assessed as inhibition of antigen-induced slow reacting substance of anaphylaxis release at 1 x 10^-5 M relative to control; type: functional, Macaca mulatta, Lung; outline: as §3
[28] = Antiallergic activity in passively sensitized rhesus monkey lungs assessed as inhibition of antigen-induced histamine release by fluorometric analysis; type: functional, Macaca mulatta, Lung; outline: as §3
[29] = Antiallergic activity in passively sensitized rhesus monkey lungs assessed as inhibition of antigen-induced histamine release at 1 x 10^-4 M by fluorometric analysis relative to control; type: functional, Macaca mulatta, Lung; outline: as §3
Rattus norvegicus [30] = assay: Ratio of antiallergic activity in iv dosed rat to antiallergic activity in po dosed rat; type: functional
[31] = Antiallergic activity in passively sensitized rhesus monkey lungs assessed as inhibition of antigen-induced slow reacting substance of anaphylaxis release at 5 x 10^-5 M relative to control; type: functional, Macaca mulatta, Lung; outline: as §3
[32] = Antiallergic activity in passively sensitized rhesus monkey lungs assessed as inhibition of antigen-induced histamine release at 1 x 10^-5 M by fluorometric analysis relative to control; type: functional, Macaca mulatta, Lung; outline: as §3

CCC(=O)Nc1cc(N/C(C)=C2\C(=O)OC(=O)C(C(C)=O)=C2O)ccc1O
inhibition (INH) (Lung [1]): 66% | ED50 (Rattus norvegicus [2]): 0.4 mg/kg | inhibition (INH) (Lung [3]): 41% | inhibition (INH) (Lung [4]): 70% | inhibition (INH) (Lung [5]): 65% | ED50 (Rattus norvegicus [6]): 0.6 mg/kg

CC(=O)C1=C(O)/C(=C(\C)Nc2ccc(O)cc2)C(=O)OC1=O
inhibition (INH) [7]: 8.6% | inhibition (INH) [8]: 33% | inhibition (INH) [9]: 59% | inhibition (INH) [10]: 50% | inhibition (INH) (Lung [11]): 45% | ED50 (Rattus norvegicus [2]): 1.3 mg/kg | inhibition (INH) (Lung [12]): 44% | inhibition (INH) (Lung [13]): 34% | inhibition (INH) [14]: 51% | inhibition (INH) [15]: 18% | ED50 (Rattus norvegicus [6]): 29 mg/kg

CC(=O)C1=C(O)/C(=C(\C)Nc2ccc(N(C)C)cc2)C(=O)OC1=O
inhibition in vivo at 100 mg/kg (Rattus norvegicus [16]): 11%

CC(=O)Nc1cccc(N/C(C)=C2\C(=O)OC(=O)C(C(C)=O)=C2O)c1
inhibition in vivo at 25 mg/kg (Rattus norvegicus [17]): 53% | inhibition in vivo at 0.25 mg/kg (Rattus norvegicus [18]): 65%

CC(=O)C1=C(O)/C(=C(\C)Nc2ccc(NC(=O)C(C)C)cc2)C(=O)OC1=O
inhibition in vivo at 25 mg/kg (Rattus norvegicus [17]): 4% | inhibition in vivo at 0.5 mg/kg (Rattus norvegicus [19]): 64% | inhibition (INH) (Lung [1]): 60% | inhibition (INH) (Lung [5]): 92%

CC(=O)Nc1cc(NC(C)=O)cc(N/C(C)=C2\C(=O)OC(=O)C(C(C)=O)=C2O)c1
ED50 (Rattus norvegicus [2]): 0.01 mg/kg | inhibition in vivo at 50 mg/kg (Rattus norvegicus [20]): -1%

CC(=O)C1=C(O)/C(=C(\C)Nc2ccc(O)c(N)c2)C(=O)OC1=O.Cl
inhibition (INH) [21]: -24% | inhibition (INH) [22]: 4% | inhibition (INH) [23]: 56% | ID30 [24]: 3.3 ×10⁻⁵ M | inhibition (INH) [25]: 49% | inhibition in vivo at 0.7 mg/kg (Rattus norvegicus [26]): 50% | inhibition (INH) (Lung [1]): 61% | inhibition (INH) (Lung [3]): 26% | inhibition (INH) [27]: 1% | inhibition (INH) (Lung [4]): 42% | inhibition (INH) (Lung [5]): 47% | ID30 [28]: 1.3 ×10⁻⁵ M | inhibition (INH) [29]: 66% | Ratio (Rattus norvegicus [30]): 1 | inhibition (INH) [31]: 40% | inhibition (INH) [32]: 22% | ED50 (Rattus norvegicus [6]): 0.8 mg/kg
